Data published in ChEMBL document CHEMBL1687891, “Triterpenoid saponins from Symplocos lancifolia” (2011).
Converted amounts (≈) assume the structure as drawn. The source made the active and inactive calls. The calls are words filed in the database; no cut-off is given here.

How the values were obtained:
[1] = tested on: Enterococcus faecalis; test: Antibacterial activity against Enterococcus faecalis ATCC 29212 assessed as clear zone after 18 hrs by TLC bioautography; type: functional, organism-based
Summary of the method: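 After the TLC run, the solvent was evaporated. Plates were overlaid with Mueller-Hinton agar seeded with bacteria in nutrient broth and incubated 18 h at 37 °C in a humidified chamber. They were then sprayed with p-iodonitrotetrazolium bromide (2 mg/mL) and incubated 2 h. Clear zones were scored as antibacterial activity.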

[2] = tested on: Escherichia coli; test: Antibacterial activity against Escherichia coli ATCC 25922 assessed as inhibition zone after 18 hrs by disk diffusion method; type: functional, organism-based
Summary of the method: (§1)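 Samples were prepared at 10 mg/mL in water, and 50 µL was applied to 8 mm paper disks. Disks were placed on Mueller-Hinton agar in 9 cm dishes, pre-inoculated with a suspension made from one colony in distilled water. Plates were incubated 18 h at 37 °C, then the inhibition zone was measured.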

[3] = tested on: Staphylococcus aureus; test: Antibacterial activity against Staphylococcus aureus ATCC 25923 assessed as inhibition zone after 18 hrs by disk diffusion method; type: functional, organism-based; summary of the method: as §1
[4] = tested on: Enterococcus faecalis; test: Antibacterial activity against Enterococcus faecalis ATCC 29212 assessed as inhibition zone after 18 hrs by disk diffusion method; type: functional, organism-based; summary of the method: as §1
[5] = tested on: Pseudomonas aeruginosa; test: Antibacterial activity against Pseudomonas aeruginosa ATCC 27853 assessed as inhibition zone after 18 hrs by disk diffusion method; type: functional, organism-based; summary of the method: as §1
[6] = tested on: Staphylococcus aureus; test: Antibacterial activity against Staphylococcus aureus assessed as growth inhibition by liquid microdilution assay; type: functional
Summary of the method: (§2)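 MIC was determined by liquid broth microdilution growth inhibition against standard strains.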

[7] = tested on: Escherichia coli; test: Antibacterial activity against Escherichia coli assessed as growth inhibition by liquid microdilution assay; type: functional; summary of the method: as §2
[8] = tested on: Enterococcus faecalis; test: Antibacterial activity against Enterococcus faecalis assessed as growth inhibition by liquid microdilution assay; type: functional; summary of the method: as §2
[9] = tested on: Pseudomonas aeruginosa; test: Antibacterial activity against Pseudomonas aeruginosa as growth inhibition by liquid microdilution assay; type: functional; summary of the method: as §2

Structure (SMILES) | inhibition [1] | inhibition [2] | inhibition [3] | inhibition [4] | inhibition [5] | MIC [6] [µg/mL] | MIC [7] [µg/mL] | MIC [8] [µg/mL] | MIC [9] [µg/mL]
C[C@@H]1O[C@@H](O[C@H]2C(OC(=O)[C@]34CCC(C)(C)C[C@H]3C3=CC[C@@H]5[C@@]6(C)C[C@@H](O)[C@H](O[C@@H]7O[C@H](CO)[C@@H](O)[C@H](O)[C@H]7O)[C@@](C)(CO)[C@@H]6CC[C@@]5(C)[C@]3(C)CC4)O[C@H](CO)[C@@H](O)[C@@H]2O)[C@H](O)[C@H](O)[C@H]1O (stereo partly drawn) | Active | Active | Active | Active | Active | – | – | – | –
C[C@@H]1O[C@@H](O[C@H]2[C@H](OC(=O)[C@]34CCC(C)(C)C[C@H]3C3=CC[C@@H]5[C@@]6(C)C[C@@H](O)[C@H](O[C@@H]7O[C@H](CO)[C@@H](O)[C@H](O)[C@H]7O)C(C)(C)[C@@H]6CC[C@@]5(C)[C@]3(C)CC4)O[C@H](CO)[C@@H](O)[C@@H]2O)[C@H](O)[C@H](O)[C@H]1O | Active | Active | Active | Active | Active | – | – | – | –
C[C@H]1[C@H](C)CC[C@]2(C(=O)OC3O[C@H](CO)[C@@H](O)[C@H](O)[C@H]3O[C@@H]3O[C@@H](C)[C@H](O)[C@@H](O)[C@H]3O)CC[C@]3(C)C(=CC[C@@H]4[C@@]5(C)C[C@@H](O)[C@H](O[C@@H]6O[C@H](CO)[C@@H](O)[C@H](O)[C@H]6O)[C@@](C)(CO)[C@@H]5CC[C@]43C)[C@H]12 (stereo partly drawn) | Active | Active | Active | Active | Active | – | – | – | –
CC1(C)CC[C@]2(C(=O)O)CC[C@]3(C)C(=CC[C@@H]4[C@@]5(C)C[C@@H](O)[C@H](O)[C@@](C)(CO)[C@@H]5CC[C@]43C)[C@@H]2C1 [ARJUNOLIC ACID] | – | – | – | – | – | 64 | > 128 | 64 | > 128
C[C@H]1[C@H](C)CC[C@]2(C(=O)O)CC[C@]3(C)C(=CC[C@@H]4[C@@]5(C)C[C@@H](O)[C@H](O)[C@@](C)(CO)[C@@H]5CC[C@]43C)[C@H]12 [ASIATIC ACID] | – | – | – | – | – | > 128 | > 128 | 128 | > 128
CC(C)(O/N=C(\C(=O)N[C@@H]1C(=O)N2C(C(=O)[O-])=C(C[n+]3ccccc3)CS[C@H]12)c1csc(N)n1)C(=O)O [CEFTAZIDIME] | – | – | – | – | – | – | 10 | – | 10 (≈ 18.3 µM)
C[C@H]1[C@H](C)CC[C@]2(C(=O)O)CC[C@]3(C)C(=CC[C@@H]4[C@@]5(C)C[C@@H](O)[C@H](O)C(C)(C)[C@@H]5CC[C@]43C)[C@H]12 [COROSOLIC ACID] | – | – | – | – | – | 32 | > 128 | 32 | > 128
CC1(C)CC[C@]2(C(=O)O)CC[C@]3(C)C(=CC[C@@H]4[C@@]5(C)C[C@@H](O)[C@H](O)C(C)(C)[C@@H]5CC[C@]43C)[C@@H]2C1 [MASLINIC ACID] | – | – | – | – | – | 64 | > 128 | 16 | > 128
CC1(C)CC[C@]2(C(=O)O)CC[C@]3(C)C(=CC[C@@H]4[C@@]5(C)CC[C@H](O)C(C)(C)[C@@H]5CC[C@]43C)[C@@H]2C1 [OLEANOLIC_ACID] | – | – | – | – | – | > 128 | > 128 | 16 | > 128
C[C@H]1[C@H](C)CC[C@]2(C(=O)O)CC[C@]3(C)C(=CC[C@@H]4[C@@]5(C)CC[C@H](O)C(C)(C)[C@@H]5CC[C@]43C)[C@H]12 [URSOLIC ACID] | – | – | – | – | – | 128 | > 128 | 16 | > 128
CN[C@H](CC(C)C)C(=O)N[C@H]1C(=O)N[C@@H](CC(N)=O)C(=O)N[C@H]2C(=O)N[C@H]3C(=O)N[C@H](C(=O)N[C@H](C(=O)O)c4cc(O)cc(O)c4-c4cc3ccc4O)[C@H](O)c3ccc(c(Cl)c3)Oc3cc2cc(c3O[C@@H]2O[C@H](CO)[C@@H](O)[C@H](O)[C@H]2O[C@H]2C[C@](C)(N)[C@H](O)[C@H](C)O2)Oc2ccc(cc2Cl)[C@H]1O [VANCOMYCIN] | – | – | – | – | – | 2.5 | – | 2.5 | –
